Here are results for eleven compounds from ChEMBL document CHEMBL1139462, “Identification of novel and improved antimitotic agents derived from noscapine” (J Med Chem, 2005).

The structures appear in SMILES notation. Calls of active or inactive are those of the source.

The nature of series [1]: Cell cycle arrest in HEK293EBNA cells by accumulation at G1 phase cell at 5 uM relative to DMSO. The class given is functional, cell-based. The settings on record: Homo sapiens, HEK293-EBNA. In outline: (§1)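 HEK293 cells were exposed to compound for 16 h at the stated concentration, then analyzed by FACS for cell-cycle distribution (G1, S and G2/M fractions). Profiles were compared with a 0.5% DMSO vehicle control.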

The nature of series [2]: Cell cycle arrest in HEK293EBNA cells by accumulation at S phase cell at 5 uM relative to DMSO. It is filed as functional, cell-based. Conditions: Homo sapiens, HEK293-EBNA. In a few lines: as §1
A short description of series [3]: Cell cycle arrest in HEK293EBNA cells by accumulation at G2/M phase cell at 5 uM relative to DMSO. It is filed as functional, cell-based. Conditions: Homo sapiens, HEK293-EBNA. In outline: as §1
Series [4] in a line: Cell cycle arrest in HEK293EBNA cells by accumulation at G1 phase cell at 50 uM relative to DMSO. It is filed as functional, cell-based. Conditions: Homo sapiens, HEK293-EBNA. In a few lines: as §1
Series [5] can be described thus: Cell cycle arrest in HEK293EBNA cells by accumulation at S phase cell at 50 uM relative to DMSO. The class given is functional, cell-based. The settings on record: Homo sapiens, HEK293-EBNA. In a few lines: as §1
A short description of series [6]: Cell cycle arrest in HEK293EBNA cells by accumulation at G2/M phase cell at 50 uM relative to DMSO. The class given is functional, cell-based. Conditions: Homo sapiens, HEK293-EBNA. In outline: as §1
Series [7] in a line: Cell cycle arrest in HEK293EBNA cells by accumulation at G1 phase cell at 10 uM relative to DMSO. The class given is functional, cell-based. Conditions: Homo sapiens, HEK293-EBNA. In outline: (§2)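 HEK293 cells were exposed for 16 h to compound or to a 0.5% DMSO vehicle control. Cell-cycle phase distribution (G1, S, G2/M) was determined by FACS analysis and compared with the DMSO profile.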

Series [8] is described as follows: Cell cycle arrest in HEK293EBNA cells by accumulation at S phase cell at 10 uM relative to DMSO. The class given is functional, cell-based. The settings on record: Homo sapiens, HEK293-EBNA. In a few lines:
as §2

Series [9] is described as follows: Cell cycle arrest in HEK293EBNA cells by accumulation at G2/M phase cell at 10 uM relative to DMSO. It is filed as functional, cell-based. Conditions: Homo sapiens, HEK293-EBNA. In outline:
as §2

Series [10] is described as follows: Cell cycle arrest in HEK293EBNA cells by accumulation at G1 phase cell at 1 uM relative to DMSO. The class given is functional, cell-based. Conditions: Homo sapiens, HEK293-EBNA. In outline: as §1
Series [11] can be described thus: Cell cycle arrest in HEK293EBNA cells by accumulation at S phase cell at 1 uM relative to DMSO. It is filed as functional, cell-based. The settings on record: Homo sapiens, HEK293-EBNA. In a few lines:
as §1

Series [12] can be described thus: Cell cycle arrest in HEK293EBNA cells by accumulation at G2/M phase cell at 1 uM relative to DMSO. It is filed as functional, cell-based. The settings on record: Homo sapiens, HEK293-EBNA. In outline: as §1
A short description of series [13]: AUC in mouse at 20 mg/kg, po. It is filed as ADME, organism-based. On the set-up: dose 20 mg/kg, route oral. The settings on record: plasma.
Series [14] is described as follows: Bioavailability in mouse at 20 mg/kg, po. It is filed as ADME, organism-based. The settings on record: in vivo.
The nature of series [15]: Cell cycle arrest in HEK293EBNA cells by accumulation at G1 phase cell at 0.1 uM relative to DMSO. Conditions: Homo sapiens, HEK293-EBNA. The class given is functional, cell-based. In a few lines: as §2
A short description of series [16]: Cell cycle arrest in HEK293EBNA cells by accumulation at S phase cell at 0.1 uM relative to DMSO. It is filed as functional, cell-based. Conditions: Homo sapiens, HEK293-EBNA. In a few lines:
as §2

A short description of series [17]: Cell cycle arrest in HEK293EBNA cells by accumulation at G2/M phase cell at 0.1 uM relative to DMSO. It is filed as functional, cell-based. The settings on record: Homo sapiens, HEK293-EBNA. In outline:
as §2

Series [18] has as its target Tubulin. The series is described as follows: Inhibition of tubulin polymerization. It is filed as protein-complex assay, Homo sapiens.
Series [19] relates to A549. Nature of the series: Effect on cell growth in A549 cells by MTS assay. It is filed as functional, cell-based. The settings on record: Homo sapiens. For orientation: Formazan colour is commonly taken as a measure of viable cells.
Series [20] concerns A549. The series is described as follows: Effect on cell growth in A549 cells by colony-forming assay. The settings on record: Homo sapiens. It is filed as functional, cell-based.
Series [21] concerns NIH3T3. Nature of the series: Effect on cell growth in nondividing Swiss 3T3 cells at 3 uM by MTS assay. The class given is functional, cell-based. The settings on record: Mus musculus. In a few lines: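 Swiss 3T3 cells were tested in either a dividing or a nondividing state. Growth was read out by MTS assay, and an EC50 was derived for the dividing cells.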
A short description of series [22]: AUC in mouse at 2 mg/kg, iv. It is filed as ADME, organism-based. Also noted: dose 2 mg/kg, route intravenous. Conditions: plasma.
The nature of series [23]: (§3) Volume of distribution in mouse at 2 mg/kg, iv. The class given is ADME, organism-based. Also noted: dose 2 mg/kg, route intravenous. Conditions: in vivo, read-out: Vdss.
The nature of series [24]: (§4) Half life in mouse at 2 mg/kg, iv. It is filed as ADME, organism-based. Also noted: dose 2 mg/kg, route intravenous. Conditions: in vivo.
A short description of series [25]: Clearance in mouse at 2 mg/kg, iv. The class given is ADME, organism-based. Also noted: dose 2 mg/kg, route intravenous. Conditions: in vivo. In a few lines: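 Pharmacokinetics were measured in mice, with an intravenous dose of 2 mg/kg; the study's oral arm used 20 mg/kg po.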
Series [26] has as its system Mus musculus. The series is described as §3. The class given is ADME, organism-based. On the set-up: dose 2 mg/kg, route intravenous. Conditions: in vivo.
For series [27], the system named is Mus musculus. The description is as §4. It is filed as ADME, organism-based. Also noted: dose 2 mg/kg, route intravenous. The settings on record: in vivo.
Series [28] deals with NIH3T3. Nature of the series: Effect on cell growth in nondividing Swiss 3T3 cells at 50 uM by MTS assay. The class given is functional, cell-based. The settings on record: Mus musculus.
A short description of series [29]: Cell cycle arrest in HEK293EBNA cells by accumulation at G1 phase cell at 0.5 uM relative to DMSO. It is filed as functional, cell-based. Conditions: Homo sapiens, HEK293-EBNA. In outline:
as §1

Series [30] in a line: Cell cycle arrest in HEK293EBNA cells by accumulation at S phase cell at 0.5 uM relative to DMSO. It is filed as functional, cell-based. The settings on record: Homo sapiens, HEK293-EBNA. In a few lines: as §1
Series [31] is described as follows: Cell cycle arrest in HEK293EBNA cells by accumulation at G2/M phase cell at 0.5 uM relative to DMSO. Conditions: Homo sapiens, HEK293-EBNA. It is filed as functional, cell-based. In outline:
as §1

Take `COc1ccc2c(c1S)C(=O)O[C@@H]2[C@H]1c2c(cc3c(c2OC)OCO3)CCN1C`: the Activity in [1] amounted to 3%; in [2], 7%; in series [3] it was 90%.

As for `COc1ccc2c(c1OS(=O)(=O)C(F)(F)F)C(=O)O[C@@H]2[C@H]1c2c(cc3c(c2OC)OCO3)CCN1C`, the Activity is 56% in series [4], 35% in series [5] and 9% in series [6].

For `COc1ccc2c(c1NCc1ccccc1)C(=O)O[C@@H]2[C@H]1c2c(cc3c(c2OC)OCO3)CCN1C`, the Activity in [1] was 8%; in series [2], 29%; in [3] it was 63%.

Take `COc1cc2c(c(OC)c1OC)-c1ccc(OC)c(=O)cc1[C@@H](NC(C)=O)CC2`: the Activity in series [7] was 3%; in series [8] it was 14%; in series [9] it was 83%.

For `COc1ccc2c(c1)C(=O)O[C@@H]2[C@H]1c2c(cc3c(c2OC)OCO3)CCN1C`, the Activity in series [10] came to 4%; in series [11], 6%; in series [12], 90%.

In the case of `COc1ccc2c(c1N)C(=O)O[C@@H]2[C@H]1c2c(cc3c(c2OC)OCO3)CCN1C`, the results for the AUC in series [13] and in series [22] were 391 ng·h/mL and 350 ng·h/mL, respectively. Besides, the bioavailability in series [14] turned out to be 11.4%. For the same compound, the Activity came out at 1% in series [15], 7% in [16] and 92% in series [17]. Besides, the figures for the EC50 in series [18], in [19] and in series [20] were 300 nM, 97 nM and 84 nM, respectively. Besides, the outcome in [21] was inactive. Besides, the Vd in series [23] is 8.47 L/kg. The same compound showed a half-life in series [24] of 1.04 h. The clearance in series [25] stood at 95.3 mL/min/kg.

For the compound `COc1ccc2c(c1OC)C(=O)O[C@@H]2[C@H]1c2c(cc3c(c2OC)OCO3)CCN1C` [NOSCAPINE], the figures for the AUC in series [13] and in series [22] were 524 ng·h/mL and 345 ng·h/mL, respectively. This compound had a bioavailability in series [14] of 14.1%. The Activity worked out at 19% in series [4], 31% in series [5] and 50% in series [6]. The EC50 was above 50000 nM in series [18] and 25000 nM in [19]. Moreover, in series [26], the Vdss is 15.53 L/kg. Further, the t1/2 in [27] is 0.833 h.

For the compound `COc1ccc2c(c1N)C(=O)O[C@@H]2[C@H]1c2c(c(Br)c3c(c2OC)OCO3)CCN1C`, the results for the Activity in [10], in series [11] and in [12] were 4%, 15% and 81%, respectively.

Regarding `CC[C@]1(O)C[C@@H]2CN(CCc3c([nH]c4ccccc34)[C@@](C(=O)OC)(c3cc4c(cc3OC)N(C)[C@H]3[C@@](O)(C(=O)OC)[C@H](OC(C)=O)[C@]5(CC)C=CCN6CC[C@]43[C@@H]65)C2)C1` [VINBLASTINE], the EC50 in [19] turned out to be 0.9 nM; in series [20] it was 0.5 nM.

Consider `COc1ccc2c(c1O)C(=O)O[C@@H]2[C@H]1c2c(cc3c(c2OC)OCO3)CCN1C`, for which the AUC was found to be 740 ng·h/mL in [13] and 331 ng·h/mL in [22]. This compound came in with a bioavailability in series [14] of 22%. The Activity in series [10] turned out to be 3%; in [11], 9%; in series [12], 88%. The EC50 in [18] is 700 nM; in [19], 600 nM; in series [20], 500 nM. The outcome in series [28] was inactive. The Vd in series [23] stood at 28.1 L/kg. In [24], this compound returned a half-life of 2.79 h. The compound also yielded a clearance in [25] of 101 mL/min/kg.

On to `CNc1c(OC)ccc2c1C(=O)O[C@@H]2[C@H]1c2c(cc3c(c2OC)OCO3)CCN1C`, for which the Activity is 8% in series [29], 25% in [30] and 67% in series [31].

The AUC is the area under the concentration-time curve, a measure of exposure. Low values mean low exposure, high ones high exposure. Usually bioavailability stands for dose-corrected exposure relative to a reference, in per cent. Read a high bioavailability as good availability. The EC50 is the concentration giving half of the maximal effect. A lower EC50 goes with greater potency. A word on the half-life: it is the time needed for the level to fall by half in the phase considered. A higher half-life goes with slow loss. As a reminder, the clearance is a measure of how efficiently the substance is removed, as volume per time. In general, Vdss refers to the apparent volume that relates the amount in the body to the concentration in plasma or blood.
